The source of these data is ChEMBL document CHEMBL4145496, “In vitro antiplasmodial efficacy of synthetic coumarin-triazole analogs” (Eur J Med Chem, 2018).

The subject of data set [1] is Plasmodium falciparum. The experiment in a line: Antimalarial activity against chloroquine-sensitive Plasmodium falciparum 3D7 erythrocytic stage after 48 hrs by Giemsa staining-based microscopic analysis. It counts as functional, organism-based. Particulars: 3D7, 48 h. Summed up:
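Parasites kept in human O+ erythrocytes in RPMI 1640 with HEPES, NaHCO3, L-glutamine, gentamicin and Albumax II, under 3% O2/4% CO2/93% N2 at 37 °C. DMSO stocks (1 mg/ml) diluted into gentamicin-free RPMI. Graded concentrations for 48 h at 37 °C, medium changed at 24 h, in triplicate. Parasites counted per about 4000 erythrocytes on Giemsa thin smears. IC50 taken from semi-log plots.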

A short description of data set [2]: Cytotoxicity against human HuH7 cells assessed as reduction in cell viability after 72 hrs by MTT assay. The class given is cell-based, Huh-7. In short, it runs like this: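 Huh-7 monolayers grown in DMEM at 37 °C in 5% CO2. Cells seeded at about 20,000 per well and left 24 h, then given fresh medium containing 1, 10, 20, 30, 50 or 100 μg/mL compound for 72 h. Viability read by MTT, absorbance at 570 nm.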
A general note: Tetrazolium assays rely on reduction of a dye to a coloured formazan, in cell work by metabolically active cells.

The target in data set [3] is DNA gyrase (Escherichia coli) (UniProt P0AES6+P0AES4). The experiment in a line: Inhibition of Escherichia coli DNA gyrase assessed as inhibition of enzyme-mediated supercoiling of relaxed pHOT1 DNA substrate at IC50 after 1 hr by ethidium bromide staining based agarose gel electrophoresis. The class given is protein-complex assay.

In brackets after ≈: the same amount, converted by molar mass. Activity calls are given as the source filed them. The calls are words filed in the database; no cut-off is given here.

A word on the IC50: it is the concentration needed to halve the response being measured. By CC50 is commonly meant the concentration that lowers cell viability or growth by half. In data set [1], `Cc1cc(=O)oc2cc(OCc3cn(-c4ccccc4[N+](=O)[O-])nn3)ccc12` registered an IC50 of 6.86 µg/mL (≈ 18.1 µM). Further, in data set [2], the 50% cytotoxic concentration (CC50) at 72 h was above 100 µg/mL.
On the same counts, the results for `Cc1cc(=O)oc2cc(OCc3cn(CCO)nn3)ccc12` are 3.36 µg/mL (≈ 11.2 µM) and above 100 µg/mL.
In the case of `COC(=O)Cn1cc(COc2ccc3c(C)cc(=O)oc3c2)nn1`, the midpoint of inhibition in data set [1], the IC50, lay at 3.3 µg/mL (≈ 10 µM). The CC50 at 72 h in data set [2] was above 100 µg/mL.
Turning to `Cc1cc(=O)oc2cc(OCc3cn(Cc4ccccc4)nn3)ccc12`, in data set [1], the midpoint of inhibition, the IC50, lay at 6.4 µg/mL (≈ 18.4 µM). Further, in data set [2], the CC50 at 72 h is above 100 µg/mL.
On the same counts, the results for `COc1cc(-n2cc(COc3ccc4c(C)cc(=O)oc4c3)nn2)cc(OC)c1OC` are 11.1 µg/mL (≈ 26.1 µM) and above 100 µg/mL.
The matching figures for `Cc1cc(F)ccc1-n1cc(COc2ccc3c(C)cc(=O)oc3c2)nn1`: 12.8 µg/mL (≈ 35 µM) and above 100 µg/mL.
The matching figures for `Cc1cc(=O)oc2cc(OCc3cn(-c4ccc(Cl)cc4)nn3)ccc12`: 8.43 µg/mL (≈ 22.9 µM) and above 100 µg/mL.
In turn, `Cc1cc(=O)oc2cc(OCc3cn(-c4ccc(F)c(Cl)c4)nn3)ccc12` showed an IC50 in data set [1] of 7.43 µg/mL (≈ 19.3 µM). The CC50 at 72 h in data set [2] is above 100 µg/mL.
The matching figures for `Cc1cc(=O)oc2cc(OCc3cn(-c4ccc(OC(F)(F)F)cc4)nn3)ccc12`: 5 µg/mL (≈ 12 µM) and above 100 µg/mL.
On the same counts, the results for `Cc1cc(=O)oc2cc(OCc3cn(-c4ccccc4Cl)nn3)ccc12` are 8.94 µg/mL (≈ 24.3 µM) and above 100 µg/mL.
With `Cc1ccc(-n2cc(COc3ccc4c(C)cc(=O)oc4c3)nn2)c(Cl)c1`, in data set [1], inhibition was half-maximal at 1.5 µg/mL (≈ 3.92 µM) (IC50). Besides, the 50% cytotoxic concentration (CC50) at 72 h in data set [2] is above 100 µg/mL. For the same compound, the inhibition result in data set [3] was “Active”.
Turning to `Cc1cc(=O)oc2cc(OCc3c[nH]nn3)ccc12`, it took 1.82 µg/mL (≈ 7.06 µM) to reach half-maximal inhibition in data set [1] (IC50). In addition, the cytotoxic concentration (CC50) at 72 h in data set [2] was above 100 µg/mL.
`COc1ccc(-n2cc(COc3ccc4c(C)cc(=O)oc4c3)nn2)c(OC)c1` yielded a 50% inhibitory concentration (IC50) in data set [1] of 0.763 µg/mL (≈ 1.94 µM). Besides, the CC50 at 72 h in data set [2] was above 100 µg/mL. Also, the inhibition entry in data set [3] is “Active”.
Compound `Cc1cc(=O)oc2cc(OCc3cn(-c4ccnc5cc(Cl)ccc45)nn3)ccc12` showed an IC50 in data set [1] of 10.6 µg/mL (≈ 25.3 µM). Also, the cytotoxic concentration (CC50) at 72 h in data set [2] was above 100 µg/mL.
On to `Cc1cc(=O)oc2cc(OCc3cn(-c4ccc(F)cc4)nn3)ccc12`, for which the half-maximal inhibitory concentration (IC50) in data set [1] was found to be 6.43 µg/mL (≈ 18.3 µM). Also, the CC50 at 72 h in data set [2] is above 100 µg/mL.
On the same counts, the results for `Cc1cc(=O)oc2cc(OCc3cn(-c4ccc(Oc5ccccc5)cc4)nn3)ccc12` are 4.56 µg/mL (≈ 10.7 µM) and above 100 µg/mL.
The matching figures for `Cc1cc(=O)oc2cc(OCc3cn(-c4ccccc4F)nn3)ccc12`: 2.48 µg/mL (≈ 7.06 µM) and above 100 µg/mL.
In the case of `Cc1cc(C)cc(-n2cc(COc3ccc4c(C)cc(=O)oc4c3)nn2)c1`, the IC50 in data set [1] was 0.893 µg/mL (≈ 2.47 µM). Also, the 50% cytotoxic concentration (CC50) at 72 h in data set [2] is above 100 µg/mL. Besides, the inhibition result in data set [3] was “Active”.
Turning to `Cc1cc(=O)oc2cc(OCc3cn(-c4ccc(F)cc4F)nn3)ccc12`, the IC50 in data set [1] is 15.4 µg/mL (≈ 41.7 µM). The CC50 at 72 h in data set [2] is above 100 µg/mL.
The matching figures for `CC(=O)Nc1ccc(-n2cc(COc3ccc4c(C)cc(=O)oc4c3)nn2)cc1`: 4.16 µg/mL (≈ 10.7 µM) and above 100 µg/mL.
The matching figures for `Cc1cc(=O)oc2cc(OCc3cn(-c4cccc(F)c4)nn3)ccc12`: 9.46 µg/mL (≈ 26.9 µM) and above 100 µg/mL.
On the same counts, the results for `Cc1cc(=O)oc2cc(OCc3cn(Cc4ccc([N+](=O)[O-])cc4)nn3)ccc12` are 2.23 µg/mL (≈ 5.68 µM) and above 100 µg/mL.
